Source: ChEMBL document CHEMBL4229443, “Activation studies with amines and amino acids of the α-carbonic anhydrase from the pathogenic protozoan Trypanosoma cruzi” (Bioorg Med Chem, 2018)

Compound: N[C@@H](Cc1c[nH]c2ccccc12)C(=O)O
Assay: Activation of Trypanosoma cruzi CA assessed as Kcat at 10 uM preincubated for 15 mins followed by CO2 addition by stopped-flow assay (reference value: 1.2 10^6/s)
In short: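 kcat of recombinant TcCA measured with 10 µM activator after 15 min pre-incubation at room temperature. Stopped-flow CO2 hydration in 10 mM Hepes pH 7.5 with 0.1 M Na2SO4 and 0.2 mM phenol red (557 nm), 25 °C. Initial velocities from the first 5–10% of the reaction, uncatalyzed rate subtracted. Mean of at least three determinations.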

B1: Carbonic anhydrase-like protein, putative (Trypanosoma cruzi (strain CL Brener)), Q4CVY4 (protein)
chain: MTCGIRRGEGREGSKMVKAVIFSLLCLHVHALMSPVSAENGYTTAGLPREKPQGPQWGYTNLTAWPKLCQTGKQQSPVSFSELQPNEVVHRKDMGPLVFSRDCKFAAEKTSLKIENEVNTISVRFIPLDDPTNKFPSLCTVRDPTDPDSPEYHLVSMHFHSPAEHVLPCANPDAELHLVFAHTQQSRQPHLMVVVVQLVASDKINSTSVAALKHILLDGSLPPKRAVTTCTLTENMTIAGFLPQSGSYFAYNGSLTTPPCTEGVLFVVLTSPQIISKTALERLVEAFQRARPGNHNGNHRPTQPLNGRVVYHFVDMHHMNYSMCMRDMENHHTNSSQMAGMSGAMQHMNCSMCMRNMENHHKNSSQMEGMSGAMQHMNCSMCMRNMENHHKNSSQMAGMSGAMQHMNCSMCMRNMENHHTNSSQMAGMSGAMQHMNCSMCMRNMENHHKNSSQMAGMSGAMQHMNCSMCMRNMENHHTNSSQMAGMSGAMQHMNCSMCMRNMENHHTNSSQMAGMSGAMQHMNCSMCMRNMENHHKNSSQMEGMSSEEMSMMERSANESSGAQLAGLASEENATNTSSAPANKWPHQFNSRERLFLIAAALVLLLVTFILYRWRNSSARETETESLFRSHEGYGTTNP
Q: B1 was tested. Which kcat did it give?
A: 7.8 ×10⁶ /s
